In experiment [1] the test system is Rattus norvegicus. Briefly: Antiallergic activity in rat assessed as inhibition of egg albumin-induced passive cutaneous anaphylaxis at 10 mg/kg, iv treated for 30 secs followed by egg albumin-challenge measured after 30 mins relative to control. It is filed as functional. Conditions: 0.5 h.
The test system of experiment [2] is Rattus norvegicus. Briefly: Antiallergic activity in rat assessed as inhibition of egg albumin-induced passive cutaneous anaphylaxis at 5 mg/kg, iv treated for 30 secs followed by egg albumin-challenge measured after 30 mins relative to control. To be noted: 0.5 h. It is filed as functional.
Experiment [3] deals with Lung. Briefly: Antiallergic activity in passively sensitized albino rat lungs assessed as inhibition of antigen-induced histamine release at 1 x 10^-5 M by fluorometric analysis relative to control. It counts as functional. The gist of the method:
(§1)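 Fragmented lung from adult male Charles River albino rats, passively sensitized, then antigen-challenged with compound present; released histamine measured fluorometrically; inhibition reported relative to control, with replicate count given as number of separate lung preparations.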

Experiment [4] deals with Rattus norvegicus. Kind of experiment: Antiallergic activity in rat assessed as inhibition of egg albumin-induced passive cutaneous anaphylaxis at 25 mg/kg, po treated for 15 mins followed by egg albumin-challenge measured after 30 mins relative to control. It counts as functional. The gist of the method:
(§2)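 Oral PCA in rats: intradermal antiserum at four back sites (dose giving ~12×12 mm wheal), compound po 48 h later, 15 min before iv challenge with 0.5 mL saline containing 5 mg Evans blue plus 5 mg egg albumin; skin bluing read 30 min after challenge on two axes per wheal; six rats per dose versus ≥6 vehicle controls; percent inhibition from mean wheal size, one-sided t test.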

Experiment [5] relates to Lung. Briefly: Antiallergic activity in passively sensitized albino rat lungs assessed as inhibition of antigen-induced histamine release at 1 x 10^-6 M by fluorometric analysis relative to control. It counts as functional. In a few lines:
as §1

Experiment [6] concerns Rattus norvegicus. Kind of experiment: Antiallergic activity in rat assessed as inhibition of egg albumin-induced passive cutaneous anaphylaxis at 0.5 mg/kg, iv treated for 30 secs followed by egg albumin-challenge measured after 30 mins relative to control. It is filed as functional. Conditions: 0.5 h.
In experiment [7] the test system is Rattus norvegicus. Briefly: Antiallergic activity in po dosed rat assessed as inhibition of egg albumin-induced passive cutaneous anaphylaxis treated for 15 mins followed by egg albumin-challenge measured after 30 mins. It counts as functional. To be noted: read-out: ID50 (the source's name). The gist of the method: as §2
Experiment [8] deals with Rattus norvegicus. Kind of experiment: Antiallergic activity in iv dosed rat assessed as inhibition of egg albumin-induced passive cutaneous anaphylaxis treated for 30 secs followed by egg albumin-challenge measured after 30 mins. It counts as functional. Conditions: 0.5 h, read-out: ID50 (the source's name).
The nature of experiment [9]: Antiallergic activity in passively sensitized rhesus monkey lungs assessed as inhibition of antigen-induced slow reacting substance of anaphylaxis release at 1 x 10^-5 M relative to control. It is filed as functional, Macaca mulatta, Lung. The gist of the method: (§3)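 Passively sensitized fragmented lung from a young adult male rhesus monkey, challenged with IgE-antihuman IgE; histamine release measured fluorometrically and SRS-A estimated by guinea pig ileum bioassay; inhibition relative to control; replicates given as number of separate lung preparations.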

Experiment [10] in a line: Antiallergic activity in passively sensitized rhesus monkey lungs assessed as inhibition of antigen-induced histamine release at 1 x 10^-5 M by fluorometric analysis relative to control. It is filed as functional, Macaca mulatta, Lung. In a few lines: as §3
The nature of experiment [11]: Antiallergic activity in passively sensitized rhesus monkey lungs assessed as inhibition of antigen-induced histamine release at 1 x 10^-4 M by fluorometric analysis relative to control. It counts as functional, Macaca mulatta, Lung. The gist of the method:
as §3

A short description of experiment [12]: Antiallergic activity in passively sensitized rhesus monkey lungs assessed as inhibition of antigen-induced slow reacting substance of anaphylaxis release at 1 x 10^-4 M relative to control. It is filed as functional, Macaca mulatta, Lung. In a few lines: as §3
For experiment [13], the system named is Rattus norvegicus. Kind of experiment: Antiallergic activity in rat assessed as inhibition of egg albumin-induced passive cutaneous anaphylaxis at 50 mg/kg, po treated for 15 mins followed by egg albumin-challenge measured after 30 mins relative to control. It is filed as functional. In a few lines: as §2

Take `CC(C)CC(=O)c1c(O)oc(=O)c(C(=O)CC(C)C)c1O`: the inhibition in vivo (usually the drop in the measured response relative to a control, in per cent) at 10 mg/kg in the experiment on Rattus norvegicus [1] turned out to be 23%. Take `CCOC(=O)c1ccccc1N/C(C)=C1\C(=O)OC(=O)C(C(C)=O)=C1O`: the inhibition in vivo at 5 mg/kg in the experiment with Rattus norvegicus [2] was found to be 18%. Turning to `CC(=O)C1=C(O)/C(=C(\C)Nc2ccc(NC(=O)C(C)C)cc2)C(=O)OC1=O`, the entries for the “inhibition (INH)” value with Lung [3] and with Lung [5] were 92% and 60%, respectively. In addition, the inhibition in vivo at 25 mg/kg in the experiment with Rattus norvegicus [4] came out at 4%. Also, in the experiment with Rattus norvegicus [6], the inhibition in vivo at 0.5 mg/kg worked out at 64%. Consider `CC(=O)C1=C(O)/C(=C(\C)Nc2cc(NC(=O)C(=O)O)cc(NC(=O)C(=O)O)c2)C(=O)OC1=O`, for which the ED50 was 19 mg/kg in the experiment on Rattus norvegicus [7] and 0.05 mg/kg with Rattus norvegicus [8]. Regarding `CC(=O)C1=C(O)/C(=C(\C)Nc2cc(N)cc(O)c2)C(=O)OC1=O.Cl`, the results for the ED50 with Rattus norvegicus [7] and with Rattus norvegicus [8] were 8 mg/kg and 0.5 mg/kg, respectively. Further, the “inhibition (INH)” value is 5% in [9], -0.7% in experiment [10], 24% in [11] and 18% in [12]. With `CC(=O)C1=C(O)/C(=C(\C)Nc2ccc(Cl)c(Cl)c2)C(=O)OC1=O`, in the experiment with Rattus norvegicus [1], the inhibition in vivo at 10 mg/kg was 10%. Consider `CC(=O)C1=C(O)/C(=C(\C)N)C(=O)OC1=O`, for which the inhibition in vivo at 5 mg/kg in the experiment with Rattus norvegicus [2] amounted to 17%. Same read-out and setting: with `CC(=O)Nc1ccc(N/C(C)=C2\C(=O)OC(=O)C(C(C)=O)=C2O)cc1` the figure was 19%. With `CCC(=O)Nc1cc(NC(=O)CC)cc(N/C(C)=C2\C(=O)OC(=O)C(C(C)=O)=C2O)c1`, in the experiment with Rattus norvegicus [8], the ED50 was found to be 0.003 mg/kg. Besides, the inhibition in vivo at 50 mg/kg in the experiment with Rattus norvegicus [13] amounted to 14%.

Regarding `COc1ccc(N/C(C)=C2\C(=O)OC(=O)C(C(C)=O)=C2O)cc1`, the inhibition in vivo at 5 mg/kg with Rattus norvegicus [2] is 27%.

Turning to `CCCC(=O)c1c(O)oc(=O)c(C(=O)CCC)c1O`, in the experiment on Rattus norvegicus [1], the inhibition in vivo at 10 mg/kg amounted to 3%.

With `CC(=O)C1=C(O)/C(=C(\C)Nc2ccccc2Cl)C(=O)OC1=O`, the inhibition in vivo at 10 mg/kg with Rattus norvegicus [1] was found to be 36%. As to `CC(=O)C1=C(O)/C(=C(\C)Nc2cc(N)cc(N)c2)C(=O)OC1=O`, the ED50 is 0.9 mg/kg in the experiment with Rattus norvegicus [7] and 0.5 mg/kg in the experiment with Rattus norvegicus [8]. On to `CC(=O)C1=C(O)/C(=C(\C)Nc2cc(O)ccc2N)C(=O)OC1=O`, for which, in the experiment on Rattus norvegicus [2], the inhibition in vivo at 5 mg/kg is 47%.

With `CC(=O)C1=C(O)/C(=C(\C)Nc2c(Cl)cccc2Cl)C(=O)OC1=O`, in the experiment with Rattus norvegicus [1], the inhibition in vivo at 10 mg/kg was determined as 3%.

In the case of `CC(=O)C1=C(O)/C(=C(\C)Nc2cc(NS(C)(=O)=O)cc(NS(C)(=O)=O)c2)C(=O)OC1=O`, the ED50 with Rattus norvegicus [8] is 0.3 mg/kg. Besides, the inhibition in vivo at 50 mg/kg with Rattus norvegicus [13] was 9%. With `COc1ccc(N(C)/C(C)=C2\C(=O)OC(=O)C(C(C)=O)=C2O)cc1`, the inhibition in vivo at 5 mg/kg in the experiment on Rattus norvegicus [2] was determined as 37%.

The values above are taken from ChEMBL document CHEMBL3244146, “Pyranenamines: a new series of antiallergic compounds” (1979).
